Our source for the IC50 values is ChEMBL document CHEMBL3259684, “Dual inhibition of the α-glucosidase and butyrylcholinesterase studied by molecular field topology analysis” (Eur J Med Chem, 2014).

pIC50: −log10 of the molar value.

In one assay the target is Cholinesterase (Homo sapiens, UniProt P06276). Put plainly: Inhibition of BChE (unknown origin) using BCh iodide as substrate preincubated for 15 mins prior to substrate addition measured after 10 mins by Ellman's method. (In general: Ellman's reagent forms a yellow product with free thiols.)
Assay [1] is described as follows: Inhibition of yeast alpha-glucosidase type 3 using p-nitrophenyl-alpha-D-glucopyranoside as substrate preincubated with substrate for 5 mins prior to enzyme challenge for 30 mins by absorbance analysis. More on the design: species or system Saccharomyces cerevisiae. The method, boiled down:
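Yeast enzyme at 0.1 units/ml in pH 6.8 potassium phosphate/MgCl2 buffer; substrate stock 6 mmol/L. Compound (sample solution 0.6 mg/ml in DMSO) mixed with buffer, water and substrate, held 5 min at 37 °C, then enzyme added; reaction 30 min at 37 °C, stopped with 0.4 mol/L glycine buffer pH 10; p-nitrophenol read at 410 nm. Deoxynojirimycin as reference inhibitor.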

Cholinesterase, sequence (P06276 whole entry): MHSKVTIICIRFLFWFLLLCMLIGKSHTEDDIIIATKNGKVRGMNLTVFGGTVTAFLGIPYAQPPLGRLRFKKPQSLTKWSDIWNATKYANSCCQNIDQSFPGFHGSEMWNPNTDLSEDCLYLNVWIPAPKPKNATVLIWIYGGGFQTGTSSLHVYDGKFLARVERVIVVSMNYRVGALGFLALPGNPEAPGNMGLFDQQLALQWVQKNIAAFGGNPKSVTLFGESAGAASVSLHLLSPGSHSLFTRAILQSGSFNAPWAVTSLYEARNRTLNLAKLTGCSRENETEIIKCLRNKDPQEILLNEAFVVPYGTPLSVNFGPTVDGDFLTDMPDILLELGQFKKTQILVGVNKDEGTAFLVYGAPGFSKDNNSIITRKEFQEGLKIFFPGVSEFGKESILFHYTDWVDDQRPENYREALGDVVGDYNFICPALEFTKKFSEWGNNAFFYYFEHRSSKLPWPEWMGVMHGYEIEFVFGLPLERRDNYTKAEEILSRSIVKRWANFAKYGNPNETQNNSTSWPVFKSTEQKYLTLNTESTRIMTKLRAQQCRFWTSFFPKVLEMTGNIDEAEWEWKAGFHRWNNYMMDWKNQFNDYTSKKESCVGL

What is called pIC50 is the IC50 on a negative log10 scale, so that one unit is a factor of ten. A high value points to a low IC50. In turn, `COc1ccccc1/C=C/C(=O)c1ccccc1` had a pIC50 against Cholinesterase of 4.57.
Regarding `O=C(/C=C/c1ccc([N+](=O)[O-])cc1)c1ccccc1`, the pIC50 was 2.41 in assay [1] and 4.49 against Cholinesterase.
Consider `O=[N+]([O-])c1ccc(-n2cc(-c3ccccc3)nn2)cc1`, for which the negative logarithm of the IC50 (pIC50) in assay [1] is 3.63; at Cholinesterase it was 3.60.
For `O=C(/C=C/c1ccccc1O)c1ccccc1`, the pIC50 at Cholinesterase was 3.98.
With `O=C(/C=C/c1ccccc1O)c1ccccc1O`, the pIC50 is 4.31 in assay [1] and 4.89 at Cholinesterase.
Take `Nc1ccc(C(=O)/C=C/c2ccccc2Br)cc1`: the pIC50 against Cholinesterase was 4.59.
With `c1ccc(C2=Nc3ccccc3SC(c3ccccc3)C2)cc1` (stereo unspecified), the pIC50 in assay [1] was 4.48.
Consider `Oc1ccccc1C1=Nc2ccccc2SC(c2ccccc2)C1` (stereo unspecified), for which the pIC50 in assay [1] is 4.89; against Cholinesterase, 4.21.
The molecule `Oc1ccccc1C1=Nc2ccccc2SC(c2ccc(Cl)cc2)C1` (stereo unspecified) gave a pIC50 in assay [1] of 4.74.
Take `Oc1ccccc1C1=Nc2ccccc2SC(c2ccc(F)cc2)C1` (stereo unspecified): the pIC50 in assay [1] was 4.92; on Cholinesterase it was 4.85.
In turn, `COc1ccc(C2CC(c3ccccc3O)=Nc3ccccc3S2)cc1` (stereo unspecified) had a negative-log IC50 (pIC50) in assay [1] of 4.92.
As for `Cc1ccc(C2CC(c3ccccc3O)=Nc3ccccc3S2)cc1` (stereo unspecified), the pIC50 in assay [1] was 4.92; on Cholinesterase it was 4.85.
With `O=C(/C=C/c1ccc2c(c1)OCO2)c1ccccc1`, the pIC50 in assay [1] was 2.73.
Still for that read-out and setting: to `O=C(/C=C/c1ccc2c(c1)OCO2)c1ccccc1O` belongs 3.82.
For `COc1cccc(/C=C/C(=O)c2ccccc2)c1`, the results for the pIC50 (in assay [1]; against Cholinesterase) were 3.82 and 4.49, respectively.
The matching figures for `CCCCCCCCCCCCCCCCn1cc(C2(O)CCCCC2)nn1`: 2.92 and 3.30.
Taken in the same sequence, the figures for `OC1(c2cn(-c3ccccc3Cl)nn2)CCCCC1` were 3.43 and 3.37.
For `O=[N+]([O-])c1cccc(-n2cc(C3(O)CCCCC3)nn2)c1`, the pIC50 in assay [1] was 3.06; on Cholinesterase it was 3.23.
On to `Clc1ccccc1-n1cc(-c2ccccc2)nn1`, for which the pIC50 was 4.24 in assay [1] and 4.38 on Cholinesterase.
As to `Brc1ccc(-n2cc(-c3ccccc3)nn2)cc1`, the pIC50 is 3.39 in assay [1] and 3.43 on Cholinesterase.
In the case of `O=[N+]([O-])c1cccc(-n2cc(-c3ccccc3)nn2)c1`, the pIC50 was 3.28 in assay [1] and 3.30 on Cholinesterase.
Taken in the same sequence, the figures for `N#Cc1cc([N+](=O)[O-])ccc1-n1cc(C2(O)CCCCC2)nn1` were 4.30 and 4.37.
The matching figures for `O=C(On1cc(C2(O)CCCCC2)nn1)c1ccccc1`: 2.96 and 3.61.
Regarding `CCCCCCCCc1ccc(-n2cc(C3(O)CCCCC3)nn2)cc1`, the pIC50 in assay [1] is 3.18; against Cholinesterase it was 4.36.
Take `OC1(c2cn(-c3ccc(Cl)cc3)nn2)CCCCC1`: the pIC50 is 2.86 in assay [1] and 3.53 on Cholinesterase.
On to `COC(=O)Cc1ccc(-n2cc(C3(O)CCCCC3)nn2)cc1`, for which the results for the negative-log IC50 (pIC50) (in assay [1]; on Cholinesterase) were 3.09 and 3.25, respectively.
On to `O=[N+]([O-])c1ccc(-n2cc(C3(O)CCCCC3)nn2)cc1`, for which the pIC50 in assay [1] was 3.49; against Cholinesterase, 3.39.
The matching figures for `Cc1ccc(-n2cc(C3(O)CCCCC3)nn2)c(Cl)c1`: 3.44 and 4.18.
As for `CC(=O)c1cccc(-n2cc(C3(O)CCCCC3)nn2)c1`, the results for the pIC50 (in assay [1]; at Cholinesterase) were 3.49 and 3.34, respectively.
As for `OC1(c2cn(-c3cccc(Cl)c3)nn2)CCCCC1`, the pIC50 in assay [1] was 2.86; on Cholinesterase it was 3.29.
Consider `OC1(c2cn(-c3ccc(Br)cc3)nn2)CCCCC1`, for which the pIC50 in assay [1] is 3.49; against Cholinesterase, 3.53.
The matching figures for `COc1cccc(-n2cc(C3(O)CCCCC3)nn2)c1`: 3.61 and 4.08.
Regarding `CC(=O)c1cccc(-n2cc(-c3ccccc3)nn2)c1`, the pIC50 is 3.58 in assay [1] and 3.35 against Cholinesterase.
In the case of `CC(=O)c1ccccc1-n1cc(-c2ccccc2)nn1`, the pIC50 in assay [1] is 3.50; against Cholinesterase it was 3.53.
`O=[N+]([O-])c1ccccc1-n1cc(C2(O)CCCCC2)nn1`: the pIC50 is 2.77 in assay [1] and 3.48 on Cholinesterase.
Regarding `COC(=O)Cn1cc(C2(O)CCCCC2)nn1`, the pIC50 in assay [1] was 3.59; on Cholinesterase, 3.44.
`OC1(c2cn(-c3ccncc3)nn2)CCCCC1`: the pIC50 was 3.28 in assay [1] and 3.41 against Cholinesterase.
`Clc1ccc(-n2cc(-c3ccccc3)nn2)cc1`: the pIC50 in assay [1] is 3.42; against Cholinesterase it was 3.26.
For the molecule `CCCCCCCCCCCCCCCCn1cc(-c2ccccc2)nn1`, the pIC50 was 3.43 in assay [1] and 3.34 at Cholinesterase.
Taken in the same sequence, the figures for `CC(=O)c1ccc(-n2cc(C3(O)CCCCC3)nn2)cc1` were 2.81 and 3.35.
In the case of `O=[N+]([O-])c1ccccc1-n1cc(-c2ccccc2)nn1`, in assay [1], the pIC50 was 2.17.
In turn, `Oc1ccc(C2=Nc3ccccc3SC(c3cccs3)C2)cc1` (stereo unspecified) showed a pIC50 against Cholinesterase of 5.40.
`Oc1ccc(C2=Nc3ccccc3SC(c3cccc(O)c3)C2)cc1` (stereo unspecified) gave a pIC50 against Cholinesterase of 5.33. The pIC50 values of the last two molecules are within 0.2 log units of each other.
`c1ccc(C2=Nc3ccccc3SC(c3cccs3)C2)cc1` (stereo unspecified) had a pIC50 against Cholinesterase of 5.04.
Same read-out and setting: to `Cc1ccc(C2CC(c3cccc(O)c3)=Nc3ccccc3S2)c(C)c1` (stereo unspecified) belongs 4.71; to `O=[N+]([O-])c1ccc(C2CC(c3ccccc3O)=Nc3ccccc3S2)cc1` (stereo unspecified), 4.24.
Same read-out and setting: to `CCSc1ccccc1-c1cnc(-c2ccsc2)[nH]1` belongs 7.00.
`COc1ccc(C(=O)/C=C/c2ccc(N)cc2)cc1` gave a pIC50 in assay [1] of 4.69.
The same measure, in the same setting: under `COc1cccc(/C=C/C(=O)c2ccc(N)cc2)c1` stands 4.03; under `COc1cccc(/C=C/C(=O)c2ccccc2O)c1`, 3.89.
For `O=C(/C=C/c1ccccc1)c1ccccc1O` [2'-HYDROXYCHALCONE], the pIC50 in assay [1] was 4.82; against Cholinesterase, 4.08.
Turning to `COc1ccc(/C=C/C(=O)c2ccccc2)cc1` [4-METHOXY CHALCONE], the pIC50 on Cholinesterase was 4.38.
Take `O=C(/C=C/c1ccccc1)c1ccccc1` [CHALCONE]: at Cholinesterase, the pIC50 was 4.06.
